Active and inactive are the calls of the source. No cut-off for these calls is given here.

Holding throughout (format): cell-based
In data set [1] the target is T1, Short transient receptor potential channel 7 (Homo sapiens) (UniProt Q9HCX4).
T1 sequence (whole entry): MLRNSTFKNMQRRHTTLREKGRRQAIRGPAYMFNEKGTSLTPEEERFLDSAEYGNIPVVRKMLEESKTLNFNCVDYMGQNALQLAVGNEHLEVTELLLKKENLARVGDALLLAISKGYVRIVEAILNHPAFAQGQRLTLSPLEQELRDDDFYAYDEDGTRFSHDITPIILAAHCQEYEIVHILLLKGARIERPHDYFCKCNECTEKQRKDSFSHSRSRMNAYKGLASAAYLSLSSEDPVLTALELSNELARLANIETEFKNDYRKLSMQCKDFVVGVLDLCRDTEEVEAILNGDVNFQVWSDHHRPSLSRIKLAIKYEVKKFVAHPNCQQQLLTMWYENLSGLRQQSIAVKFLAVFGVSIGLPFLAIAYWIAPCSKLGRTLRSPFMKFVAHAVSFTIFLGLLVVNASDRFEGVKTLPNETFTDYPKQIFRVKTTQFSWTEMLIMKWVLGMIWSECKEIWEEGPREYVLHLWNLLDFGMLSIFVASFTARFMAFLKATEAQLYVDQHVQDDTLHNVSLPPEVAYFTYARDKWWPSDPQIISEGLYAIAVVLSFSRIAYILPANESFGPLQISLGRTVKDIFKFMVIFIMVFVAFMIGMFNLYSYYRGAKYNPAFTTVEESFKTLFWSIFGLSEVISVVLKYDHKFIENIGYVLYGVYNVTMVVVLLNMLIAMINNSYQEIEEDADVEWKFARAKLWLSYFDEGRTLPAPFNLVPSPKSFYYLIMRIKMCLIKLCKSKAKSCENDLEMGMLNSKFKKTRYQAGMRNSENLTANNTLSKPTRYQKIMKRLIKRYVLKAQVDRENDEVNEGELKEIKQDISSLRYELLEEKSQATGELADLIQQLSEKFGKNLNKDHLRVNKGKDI
Description: Agonist activity at human TRPC7 expressed in HEK293 cells assessed as increase in membrane depolarization measured for 2.5 mins in presence of 2 mM Ca2+ by FLIPR membrane potential dye-based fluorescence assay.

Data set [2] relates to HEK293. Description: Induction of membrane potential depolarization in HEK293 cells measured for 2.5 mins by FLIPR assay. The following applies: human, hek293, 2.5 min. The procedure, abridged:
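Parental HEK293 cells on a FlexStation at 32 °C, loaded with Fluo4-AM or FMP dye, in 2 mM Ca2+ extracellular saline, pH 7.4. Compound added and fluorescence read as F/F0.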

For data set [3], the system named is HEK293. Nature of the data set: Induction of intracellular calcium level in HEK293 cells at 30 uM measured for 2.5 mins by Fluo-4-AM dye based FLIPR assay. The following applies: human, hek293, 2.5 min. For orientation: Calcium flux is commonly read through the fluorescence of an indicator in the cells.
Data set [4] addresses Transient receptor potential cation channel subfamily V member 1 (Homo sapiens) (UniProt Q8NER1). Nature of the data set: Inhibition of human TRPV1 expressed in HEK293 cells assessed as decrease in capsaicin-evoked increase in intracellular calcium level at 22 uM preincubated for 2 mins followed by capsaicin addition measured for 2.5 mins by Fluo8-AM dye-based fluorescence assay relative to control. The method in brief:
(§1)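 Same TRP panel as for the stimulation tests, with FMP dye for TRPC4 and M5 and Fluo8-AM for TRPA1, V1 and M8. Compound applied for 2 min before the channel agonist (TRPC4: 1 μM DAMGO). Inhibition of the agonist response measured on a FlexStation at 32 °C.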

Data set [5] addresses T2, Transient receptor potential cation channel subfamily M member 5 (Homo sapiens) (UniProt Q9NZQ8).
T2 sequence (whole entry): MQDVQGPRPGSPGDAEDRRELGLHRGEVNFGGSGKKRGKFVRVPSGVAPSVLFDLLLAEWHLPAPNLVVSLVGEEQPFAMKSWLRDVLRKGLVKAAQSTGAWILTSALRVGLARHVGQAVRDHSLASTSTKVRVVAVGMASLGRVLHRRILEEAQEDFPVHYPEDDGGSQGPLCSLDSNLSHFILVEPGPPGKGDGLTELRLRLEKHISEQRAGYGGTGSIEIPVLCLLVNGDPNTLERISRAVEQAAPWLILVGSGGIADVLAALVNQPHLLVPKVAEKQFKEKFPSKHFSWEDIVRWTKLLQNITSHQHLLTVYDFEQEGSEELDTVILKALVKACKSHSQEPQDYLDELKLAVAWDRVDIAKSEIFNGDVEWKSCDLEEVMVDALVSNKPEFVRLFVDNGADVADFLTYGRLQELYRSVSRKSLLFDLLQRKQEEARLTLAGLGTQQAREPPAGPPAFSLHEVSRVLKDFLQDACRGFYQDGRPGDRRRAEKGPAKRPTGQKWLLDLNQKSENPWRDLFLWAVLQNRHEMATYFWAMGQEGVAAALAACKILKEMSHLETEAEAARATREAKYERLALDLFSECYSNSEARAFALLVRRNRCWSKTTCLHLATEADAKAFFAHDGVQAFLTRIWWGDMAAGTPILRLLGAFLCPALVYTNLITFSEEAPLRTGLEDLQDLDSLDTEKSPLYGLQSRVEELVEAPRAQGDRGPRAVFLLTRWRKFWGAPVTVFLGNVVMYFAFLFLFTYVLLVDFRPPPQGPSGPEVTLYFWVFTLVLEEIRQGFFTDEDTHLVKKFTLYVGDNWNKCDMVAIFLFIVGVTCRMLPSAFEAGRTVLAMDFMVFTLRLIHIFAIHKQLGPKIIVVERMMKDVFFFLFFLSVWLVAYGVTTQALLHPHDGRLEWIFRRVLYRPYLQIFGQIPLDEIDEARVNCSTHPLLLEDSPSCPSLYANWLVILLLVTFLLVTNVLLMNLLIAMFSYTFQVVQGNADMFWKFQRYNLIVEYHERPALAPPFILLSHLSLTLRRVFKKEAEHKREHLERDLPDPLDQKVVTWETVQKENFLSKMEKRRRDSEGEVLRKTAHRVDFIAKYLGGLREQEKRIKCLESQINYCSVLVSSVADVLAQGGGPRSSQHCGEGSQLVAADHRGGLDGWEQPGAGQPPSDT
Description: Inhibition of human TRPM5 expressed in HEK293 cells assessed as decrease in carbachol-evoked membrane depolarization at 22 uM preincubated for 2 mins followed by carbachol addition measured for 2.5 mins by FLIPR membrane potential dye-based fluorescence assay relative to control. The method in brief: as §1

Sequence of Transient receptor potential cation channel subfamily V member 1 (Homo sapiens) (Q8NER1 whole entry): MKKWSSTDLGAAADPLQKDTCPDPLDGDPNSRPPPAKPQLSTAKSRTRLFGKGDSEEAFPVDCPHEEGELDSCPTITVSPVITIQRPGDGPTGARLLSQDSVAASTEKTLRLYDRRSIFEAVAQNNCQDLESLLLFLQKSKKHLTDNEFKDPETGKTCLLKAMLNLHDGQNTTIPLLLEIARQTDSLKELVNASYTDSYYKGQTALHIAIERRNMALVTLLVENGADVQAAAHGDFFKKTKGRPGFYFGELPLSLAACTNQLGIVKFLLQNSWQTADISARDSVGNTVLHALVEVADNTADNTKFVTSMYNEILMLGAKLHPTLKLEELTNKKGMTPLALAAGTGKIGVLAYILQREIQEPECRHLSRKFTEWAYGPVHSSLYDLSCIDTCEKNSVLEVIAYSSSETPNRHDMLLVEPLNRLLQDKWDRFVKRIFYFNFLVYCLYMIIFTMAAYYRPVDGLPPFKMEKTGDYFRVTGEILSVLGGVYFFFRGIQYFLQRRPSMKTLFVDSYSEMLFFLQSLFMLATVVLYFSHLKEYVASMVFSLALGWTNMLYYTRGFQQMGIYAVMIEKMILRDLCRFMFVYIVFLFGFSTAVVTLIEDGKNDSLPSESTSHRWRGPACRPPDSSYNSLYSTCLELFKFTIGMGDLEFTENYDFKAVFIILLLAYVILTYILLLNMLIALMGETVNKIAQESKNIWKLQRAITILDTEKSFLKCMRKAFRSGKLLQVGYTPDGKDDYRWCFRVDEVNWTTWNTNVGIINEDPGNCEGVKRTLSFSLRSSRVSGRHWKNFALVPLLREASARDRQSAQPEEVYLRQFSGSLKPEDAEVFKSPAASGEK

In the case of `CCOC(=O)N1CCC(c2cc(O)n3nc(C)c(-c4ccc(F)cc4)c3n2)CC1`, the outcome in data set [1] was Active. The Activity entry in the data set on HEK293 [2] and in the data set with HEK293 [3] was “Non-Toxic” in each case.

As a reminder, the inhibition is how much of the control response was suppressed. As for `CCOC(=O)N1CCC(c2cc(O)n3nc(C)c(-c4ccc(C(F)(F)F)cc4)c3n2)CC1`, the inhibition in data set [4] and in data set [5] was below 20% throughout.
